Test results: ChEMBL document CHEMBL5647697, “Akt inhibition synergizes with polycomb repressive complex 2 inhibition in the treatment of multiple myeloma” (2019)
Calls of active or inactive are those of the source. The rule behind the calls is not given here.

Columns and labels:
[1] = system: MM1.S; test: Synergistic activity against human MM.1S cells assessed as combination index […] in presence of 2.5 uM UNC1999 […] at 0.5 uM incubated for 48 hrs by […]; format: functional
Summary of the method: (§1)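 Cells were exposed to the EZH2/EZH1 inhibitor (UNC1999 or GSK126) for 72 h in total, with the Akt inhibitor added for the last 48 h. Viability was read by MTS assay relative to untreated control cells, in triplicate. The combination index for each dose pair came from isobologram analysis.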

[2] = system: NCI-H929; test: Synergistic activity against human NCI-H929 cells assessed as combination index preincubated in presence of 2.5 uM GSK126 […] at 0.125 uM incubated for 48 hrs by […]; format: functional; summary of the method: as §1
[3] = system: MM1.S; test: Synergistic activity against human MM.1S cells assessed as combination index preincubated in presence of 1.25 uM GSK126 […] at 0.25 uM incubated for 48 hrs by […]; format: functional; summary of the method: as §1
[4] = system: OPM-2; test: Synergistic activity against human OPM-2 cells assessed as combination index preincubated in presence of 2.5 uM GSK126 for 72 hrs followed by compound addition at 1.25 uM incubated for 48 hrs by MTT assay; format: functional
[5] = system: OPM-2/BTZ; test: Downregulation of E2F1 protein expression in human OPM-2/BTZ cells incubated at 0.3 to 3 micromol/L for 48 hrs by Western blot analysis; format: functional, cell-based; conditions: dose 0.3-3 µmol/L
[6] = system: MM1.S; test: Synergistic activity against human MM.1S cells assessed as combination index […] in presence of 1.25 uM UNC1999 […] at 0.5 uM incubated for 48 hrs by […] assay; format: functional; summary of the method: as §1
[7] = system: NCI-H929; test: Upregulation of EZH1 mRNA expression in human NCI-H929 cells at 0.03 to 3 micromo/L at 6 to 48 hrs by qRT-PCR analysis; format: functional, cell-based; conditions: dose 0.03-3 µmol/L, time 6-48 hrs
Summary of the method: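 EZH1 mRNA was measured by qRT-PCR in MM.1S and H929 cells. Dose series: cells were treated with graded TAS-117 for 24 h. Time course: cells were treated with 3 μmol/L for the indicated times. Fold change is after GAPDH normalization, relative to the untreated control. Data are SD of triplicates.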

[8] = system: OPM-2/BTZ; test: Synergistic activity against human OPM-2/BTZ cells assessed as combination index preincubated in presence of 1.25 uM GSK126 for 72 hrs followed by compound addition at 0.5 uM incubated for 48 hrs by MTT assay; format: functional
[9] = system: MM1.S; test: Synergistic activity against human MM.1S cells assessed as combination index […] at 0.5 uM incubated for 48 hrs by […]; format: functional; summary of the method: as §1
[10] = system: NCI-H929; test: Synergistic activity against human NCI-H929 cells assessed as combination index […] in presence of 5 uM GSK126 […] compound addition at 0.5 uM incubated for 48 hrs by […]; format: functional; summary of the method: as §1
[11] = system: OPM-2; test: Synergistic activity against human OPM-2 cells assessed as combination index preincubated in presence of 5 uM GSK126 for 72 hrs followed by compound addition at 1.25 uM incubated for 48 hrs by MTT assay; format: functional
[12] = system: NCI-H929; test: Downregulation of EZH2 mRNA expression in human NCI-H929 cells at 0.3 to 3 micromol/L after 24 hrs by qRT-PCR analysis; format: functional, cell-based; conditions: dose 0.3-3 µmol/L
Summary of the method: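 MM.1S and H929 cells given TAS-117 at the indicated doses for 24 h. mRNA measured by RT-qPCR, fold change after normalization to GAPDH; SD of triplicates; significance versus untreated control.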

[13] = system: OPM-2/BTZ; test: Synergistic activity against human OPM-2/BTZ cells assessed as combination index preincubated in presence of 2.5 uM GSK126 for 72 hrs followed by compound addition at 0.5 uM incubated for 48 hrs by MTT assay; format: functional
[14] = system: MM1.S; test: Synergistic activity against human MM.1S cells assessed as combination index […] at 0.125 uM incubated for 48 hrs by […]; format: functional; summary of the method: as §1
[15] = system: OPM-2; test: Synergistic activity against human OPM-2 cells assessed as combination index preincubated in presence of 2.5 uM UNC1999 for 72 hrs followed by compound addition at 5 uM incubated for 48 hrs by MTT assay; format: functional
[16] = system: MM1.S; test: Downregulation of CDK2 protein expression in human MM1.S cells incubated at 0.3 to 3 micromol/L for 48 hrs by Western blot analysis; format: functional, cell-based; conditions: dose 0.3-3 µmol/L
Summary of the method: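 MM.1S and H929 cells given TAS-117 at the indicated doses for 48 h. Protein levels assessed by immunoblot.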

[17] = system: MM1.S; test: Synergistic activity against human MM.1S cells assessed as combination index […] compound addition at 0.25 uM incubated for 48 hrs by MTT assay; format: functional; summary of the method: as §1
[18] = system: MM1.S; test: Induction of apoptosis in human MM1.S cells assessed as late apoptotic cells preincubated in presence of 5 micromol/L UNC1999 for 48 hrs followed by compound addition at 2 micromol/L incubated for 12 hrs by annexin V/PI staining based flow cytometry (reference value: 3.6%); format: functional; conditions: dose 2 µmol/L, at 2 µM
[19] = system: NCI-H929; test: Upregulation of p27 protein expression in human NCI-H929 cells incubated at 0.3 to 3 micromol/L for 48 hrs by Western blot analysis; format: functional, cell-based; conditions: dose 0.3-3 µmol/L
[20] = system: MM1.S; test: Upregulation of CDKN1B mRNA expression in human MM1.S cells at 1 micromol/L after 24 hrs by qRT-PCR analysis; format: functional, cell-based; conditions: dose 1.0 µmol/L
[21] = system: MM1.S; test: Synergistic activity against human MM.1S cells assessed as combination index […] at 0.5 uM incubated for 48 hrs by MTT assay; format: functional; summary of the method: as §1
[22] = system: OPM-2/BTZ; test: Synergistic activity against human OPM-2/BTZ cells assessed as combination index preincubated in presence of 2.5 uM GSK126 for 72 hrs followed by compound addition at 2 uM incubated for 48 hrs by MTT assay; format: functional
[23] = system: OPM-2; test: Synergistic activity against human OPM-2 cells assessed as combination index preincubated in presence of 2.5 uM UNC1999 for 72 hrs followed by compound addition at 1.25 uM incubated for 48 hrs by MTT assay; format: functional
[24] = system: OPM-2/BTZ; test: Upregulation of EZH1 protein expression in human OPM-2/BTZ cells at 0.03 to 3 micromol/L after 48 hrs by Western blot analysis; format: functional, cell-based; conditions: dose 0.03-3 µmol/L
[25] = system: MM1.S; test: Upregulation of p27 protein expression in human MM1.S cells incubated at 0.3 to 3 micromol/L for 48 hrs by Western blot analysis; format: functional, cell-based; conditions: dose 0.3-3 µmol/L
[26] = system: NCI-H929; test: Synergistic activity against human NCI-H929 cells assessed as combination index […] in presence of 5 uM GSK126 […] compound addition at 0.125 uM incubated for 48 hrs by […]; format: functional; summary of the method: as §1
[27] = system: NCI-H929; test: Upregulation of BIM mRNA expression in human NCI-H929 cells at 1 micromol/L after 24 hrs by qRT-PCR analysis; format: functional, cell-based; conditions: dose 1.0 µmol/L
Summary of the method: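 Cells were exposed to 1 μmol/L TAS-117 for 24 h. mRNA of FOXO3, FOXO4, BIM and CDKN1B was measured by qRT-PCR in H929 cells. Fold change is relative to the untreated control after normalization to GAPDH. Data are SD of triplicates.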

[28] = system: OPM-2; test: Synergistic activity against human OPM-2 cells assessed as combination index preincubated in presence of 2.5 uM UNC1999 for 72 hrs followed by compound addition at 2.5 uM incubated for 48 hrs by MTT assay; format: functional

Q: With C[C@]1(O)C[C@@](N)(c2ccc(-c3nc4n(c3-c3ccccc3)COc3ccncc3-4)cc2)C1 [PIFUSERTIB] as the compound, how does the CI [1] read?
A: Its CI is 0.277.

Q: And the CI [2]?
A: Its CI is 4.094.

Q: What about the CI [3] of the same compound?
A: The CI was 0.954.

Q: What about the CI [4] of the same compound?
A: The CI was 1.462.

Q: What about the Activity [5] of the same compound?
A: The Activity was “Active”.

Q: And the CI [6]?
A: The CI was 0.357.

Q: And the Activity [7]?
A: Its Activity is “Dose-Dependent Effect”.

Q: And the CI [8]?
A: The CI was 0.624.

Q: What about the CI [9] of the same compound?
A: The CI was 0.889.

Q: And the CI [10]?
A: Its CI is 7.883.

Q: What about the CI [11] of the same compound?
A: The CI was 1.44.

Q: And the Activity [12]?
A: Its Activity is “Active”.

Q: What about the CI [13] of the same compound?
A: The CI was 0.296.

Q: And the CI [14]?
A: Its CI is 0.27.

Q: What about the CI [15] of the same compound?
A: Its CI is 3.1.

Q: And the Activity [16]?
A: The Activity was “Active”.

Q: And the CI [17]?
A: The CI was 0.584.

Q: What about the Activity [18] of the same compound?
A: The Activity was 25.3%.

Q: And the Activity [19]?
A: The Activity was “Active”.

Q: And the Activity [20]?
A: Its Activity is “Active”.

Q: What about the CI [21] of the same compound?
A: Its CI is 1.03.

Q: And the CI [22]?
A: Its CI is 0.205.

Q: What about the CI [23] of the same compound?
A: The CI was 2.53.

Q: And the Activity [24]?
A: Its Activity is “Active”.

Q: What about the Activity [25] of the same compound?
A: Its Activity is “Active”.

Q: What about the CI [26] of the same compound?
A: Its CI is 7.124.

Q: What about the Activity [27] of the same compound?
A: Its Activity is “Active”.

Q: And the CI [28]?
A: Its CI is 2.79.
